Data published in ChEMBL document CHEMBL1926593, “Studies on the synthesis and antibacterial activity of 3,6-disubstituted 1,2,4-triazolo[3,4-b]1,3,4-thiadiazoles” (2012).
In brackets after ≈: the same amount, converted by molar mass. Activity calls are given as the source filed them. No cut-off for these calls is given here.

Legend:
[1] = test system: Escherichia coli; test: Antibacterial activity against drug-sensitive Escherichia coli ATCC 25922 by broth microdilution method; type: functional, organism-based
Method in brief: (§1)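 Broth microdilution per CLSI recommendation. MIC is the lowest concentration with no visible growth. MBC is the lowest concentration giving >99.9% reduction in CFU of the initial inoculum. Ampicillin, cefuroxime and vancomycin served as reference agents.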

[2] = test system: Proteus mirabilis; test: Antibacterial activity against drug-sensitive Proteus mirabilis ATCC 12453 by broth microdilution method; type: functional, organism-based; method in brief: as §1
[3] = test system: Klebsiella pneumoniae; test: Antibacterial activity against drug-sensitive Klebsiella pneumoniae ATCC 13883 by broth microdilution method; type: functional, organism-based; method in brief: as §1
[4] = test system: Staphylococcus aureus; test: Antibacterial activity against methicillin-resistant Staphylococcus aureus ATCC 14001 by broth microdilution method; type: functional
Method in brief: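 Broth microdilution following CLSI recommendations. MIC was read as the lowest concentration giving no visible growth. Ampicillin, cefuroxime and vancomycin were the reference antibacterials.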

[5] = test system: Bacillus cereus; test: Ratio of ampicillin MIC to compound MIC for drug-sensitive Bacillus cereus ATCC 10876 by broth microdilution method; type: functional
[6] = test system: Bacillus cereus; test: Antibacterial activity against drug-sensitive Bacillus cereus ATCC 10876 by broth microdilution method; type: functional; method in brief: as §1
[7] = test system: Bacillus subtilis; test: Antibacterial activity against drug-sensitive Bacillus subtilis ATCC 6633 by broth microdilution method; type: functional; method in brief: as §1
[8] = test system: Staphylococcus epidermidis; test: Antibacterial activity against drug-sensitive Staphylococcus epidermidis ATCC 12228 by broth microdilution method; type: functional; method in brief: as §1
[9] = test system: Pseudomonas aeruginosa; test: Antibacterial activity against drug-sensitive Pseudomonas aeruginosa ATCC 9027 by broth microdilution method; type: functional, organism-based; method in brief: as §1
[10] = test system: Staphylococcus aureus; test: Ratio of MBC to MIC for methicillin-resistant Staphylococcus aureus ATCC 14001; type: functional
Method in brief: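 Broth microdilution following CLSI recommendations. MIC was the lowest concentration with no visible growth. MBC was the lowest concentration giving a >99.9% reduction in CFU relative to the initial inoculum. The ratio was taken from these two values.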

[11] = test system: Micrococcus luteus; test: Antibacterial activity against drug-sensitive Micrococcus luteus ATCC 10240 by broth microdilution method; type: functional; method in brief: as §1
[12] = test system: Staphylococcus aureus; test: Antibacterial activity against drug-sensitive Staphylococcus aureus ATCC 25923 by broth microdilution method; type: functional; method in brief: as §1
[13] = test system: Staphylococcus aureus; test: Antibacterial activity against drug-sensitive Staphylococcus aureus ATCC 6538 by broth microdilution method; type: functional; method in brief: as §1
[14] = test system: Bacillus subtilis; test: Ratio of ampicillin MIC to compound MIC for drug-sensitive Bacillus subtilis ATCC 6633 by broth microdilution method; type: functional
[15] = test system: Bacillus cereus; test: Ratio of cefuroxime MIC to compound MIC for drug-sensitive Bacillus cereus ATCC 10876 by broth microdilution method; type: functional

SMILES | Activity [1] | Activity [2] | Activity [3] | MBC [4] [µg/mL] | MIC [4] [µg/mL] | Ratio [5] | MBC [6] [µg/mL] | MIC [6] [µg/mL] | MBC [7] [µg/mL] | MIC [7] [µg/mL] | MBC [8] [µg/mL] | MIC [8] [µg/mL] | Activity [9] | Ratio [10] | MBC [11] [µg/mL] | MIC [11] [µg/mL] | MBC [12] [µg/mL] | MIC [12] [µg/mL] | MBC [13] [µg/mL] | MIC [13] [µg/mL] | other results
Clc1ccccc1-c1nnc2sc(Nc3ccc(Br)cc3)nn12 | inactive | inactive | inactive | 15.6 (≈ 38.4 µM) | 1.95 (≈ 4.79 µM) | 8 | 15.6 (≈ 38.4 µM) | 7.81 (≈ 19.2 µM) | 15.6 (≈ 38.4 µM) | 1.95 (≈ 4.79 µM) | 3.91 (≈ 9.61 µM) | 0.98 (≈ 2.41 µM) | inactive | 8 | 7.81 (≈ 19.2 µM) | 7.81 (≈ 19.2 µM) | 15.6 (≈ 38.4 µM) | 1.95 (≈ 4.79 µM) | 62.5 (≈ 154 µM) | 7.81 (≈ 19.2 µM) | Ratio [14]: 8
Clc1ccc(Nc2nn3c(-c4ccccc4)nnc3s2)cc1 | inactive | inactive | inactive | 62.5 (≈ 191 µM) | 1.95 (≈ 5.95 µM) | 4 | 15.6 (≈ 47.7 µM) | 15.6 (≈ 47.7 µM) | 7.81 (≈ 23.8 µM) | 1.95 (≈ 5.95 µM) | 3.91 (≈ 11.9 µM) | 0.98 (≈ 2.99 µM) | inactive | 32 | 15.6 (≈ 47.7 µM) | 7.81 (≈ 23.8 µM) | 31.2 (≈ 95.3 µM) | 3.91 (≈ 11.9 µM) | 31.2 (≈ 95.3 µM) | 15.6 (≈ 47.7 µM) | Ratio [15]: 2; Ratio [14]: 8
Clc1ccc(Nc2nn3c(-c4ccc(Cl)cc4)nnc3s2)cc1 | inactive | inactive | inactive | 62.5 (≈ 173 µM) | 7.81 (≈ 21.6 µM) | 8 | 31.2 (≈ 86.3 µM) | 7.81 (≈ 21.6 µM) | 7.81 (≈ 21.6 µM) | 3.91 (≈ 10.8 µM) | 15.6 (≈ 43.1 µM) | 3.91 (≈ 10.8 µM) | inactive | 8 | 31.2 (≈ 86.3 µM) | 15.6 (≈ 43.1 µM) | 62.5 (≈ 173 µM) | 3.91 (≈ 10.8 µM) | 62.5 (≈ 173 µM) | 0.98 (≈ 2.71 µM) | Ratio [14]: 4
Clc1cccc(-c2nnc3sc(Nc4ccc(Br)cc4)nn23)c1 | inactive | inactive | inactive | 125 (≈ 307 µM) | 0.98 (≈ 2.41 µM) | 4 | 31.2 (≈ 76.8 µM) | 15.6 (≈ 38.4 µM) | 1.95 (≈ 4.79 µM) | 1.95 (≈ 4.79 µM) | 3.91 (≈ 9.61 µM) | 0.98 (≈ 2.41 µM) | inactive | 128 | 3.91 (≈ 9.61 µM) | 3.91 (≈ 9.61 µM) | 31.2 (≈ 76.8 µM) | 0.98 (≈ 2.41 µM) | 31.2 (≈ 76.8 µM) | 0.49 (≈ 1.2 µM) | Ratio [15]: 2
Clc1ccc(Nc2nn3c(-c4cccc(Cl)c4)nnc3s2)cc1 | inactive | inactive | inactive | 62.5 (≈ 173 µM) | 0.98 (≈ 2.71 µM) | 8 | 15.6 (≈ 43.1 µM) | 7.81 (≈ 21.6 µM) | 1.95 (≈ 5.38 µM) | 1.95 (≈ 5.38 µM) | 3.91 (≈ 10.8 µM) | 0.98 (≈ 2.71 µM) | inactive | 64 | 3.91 (≈ 10.8 µM) | 3.91 (≈ 10.8 µM) | 31.2 (≈ 86.3 µM) | 1.95 (≈ 5.38 µM) | 31.2 (≈ 86.3 µM) | 0.49 (≈ 1.35 µM) | Ratio [15]: 4; Ratio [14]: 8
CO/N=C(\C(=O)N[C@@H]1C(=O)N2C(C(=O)O)=C(COC(N)=O)CS[C@H]12)c1ccco1 [CEFUROXIME] |  |  |  |  |  |  |  | 31.2 (≈ 73.6 µM) |  | 15.6 (≈ 36.8 µM) |  | 0.24 (≈ 0.566 µM) |  |  |  | 0.98 (≈ 2.31 µM) |  | 0.49 (≈ 1.15 µM) |  | 0.98 (≈ 2.31 µM) | 
Clc1ccc(-c2nnc3sc(Nc4ccc(Br)cc4)nn23)cc1 | inactive | inactive | inactive | 125 (≈ 307 µM) | 7.81 (≈ 19.2 µM) | 4 | 15.6 (≈ 38.4 µM) | 15.6 (≈ 38.4 µM) | 1.95 (≈ 4.79 µM) | 1.95 (≈ 4.79 µM) | 1.95 (≈ 4.79 µM) | 1.95 (≈ 4.79 µM) | inactive | 16 | 15.6 (≈ 38.4 µM) | 15.6 (≈ 38.4 µM) | 31.2 (≈ 76.8 µM) | 1.95 (≈ 4.79 µM) | 31.2 (≈ 76.8 µM) | 0.98 (≈ 2.41 µM) | Ratio [15]: 2; Ratio [14]: 8
Clc1ccc(Nc2nn3c(-c4ccccc4Cl)nnc3s2)cc1 | inactive | inactive | inactive | 62.5 (≈ 173 µM) | 1.95 (≈ 5.38 µM) | 16 | 3.91 (≈ 10.8 µM) | 3.91 (≈ 10.8 µM) | 15.6 (≈ 43.1 µM) | 3.91 (≈ 10.8 µM) | 15.6 (≈ 43.1 µM) | 3.91 (≈ 10.8 µM) | inactive | 32 | 15.6 (≈ 43.1 µM) | 7.81 (≈ 21.6 µM) | 31.2 (≈ 86.3 µM) | 15.6 (≈ 43.1 µM) | 15.6 (≈ 43.1 µM) | 15.6 (≈ 43.1 µM) | Ratio [15]: 8; Ratio [14]: 4
CN[C@H](CC(C)C)C(=O)N[C@H]1C(=O)N[C@@H](CC(N)=O)C(=O)N[C@H]2C(=O)N[C@H]3C(=O)N[C@H](C(=O)N[C@H](C(=O)O)c4cc(O)cc(O)c4-c4cc3ccc4O)[C@H](O)c3ccc(c(Cl)c3)Oc3cc2cc(c3O[C@@H]2O[C@H](CO)[C@@H](O)[C@H](O)[C@H]2O[C@H]2C[C@](C)(N)[C@H](O)[C@H](C)O2)Oc2ccc(cc2Cl)[C@H]1O [VANCOMYCIN] |  |  |  | 3.91 (≈ 2.7 µM) | 0.98 (≈ 0.676 µM) |  | 31.2 (≈ 21.6 µM) | 0.98 (≈ 0.676 µM) | 0.49 (≈ 0.338 µM) | 0.25 (≈ 0.173 µM) | 1.95 (≈ 1.35 µM) | 0.98 (≈ 0.676 µM) |  | 4 | 0.49 (≈ 0.338 µM) | 0.25 (≈ 0.173 µM) | 7.81 (≈ 5.39 µM) | 0.98 (≈ 0.676 µM) | 1.95 (≈ 1.35 µM) | 0.49 (≈ 0.338 µM) | 
Brc1ccc(Nc2nn3c(-c4ccccc4)nnc3s2)cc1 | inactive | inactive | inactive | 62.5 (≈ 168 µM) | 7.81 (≈ 21 µM) | 4 | 15.6 (≈ 42 µM) | 15.6 (≈ 42 µM) | 1.91 (≈ 5.13 µM) | 0.98 (≈ 2.63 µM) | 0.98 (≈ 2.63 µM) | 0.49 (≈ 1.32 µM) | inactive | 8 | 7.81 (≈ 21 µM) | 3.91 (≈ 10.5 µM) | 31.2 (≈ 83.9 µM) | 0.98 (≈ 2.63 µM) | 125 (≈ 336 µM) | 15.6 (≈ 42 µM) | Ratio [15]: 2; Ratio [14]: 16
CC1(C)S[C@@H]2[C@H](NC(=O)[C@H](N)c3ccccc3)C(=O)N2[C@H]1C(=O)O [AMPICILLIN] |  |  |  |  |  |  |  | 62.5 (≈ 179 µM) |  |  |  |  |  |  |  |  |  |  |  |  | 
